According to ChEMBL document CHEMBL5705888, “Substrate specificity and inhibitors of LRRK2, a protein kinase mutated in Parkinson's disease” (Biochem J, 2009):
Activity calls are given as the source filed them. The rule behind the calls is not given here.

Experiments:
[1] = biological target: Ribosomal protein S6 kinase alpha-5 (Homo sapiens) (UniProt O75582); test: Inhibition of MSK1 (unknown origin) at 10 uM incubated for 30 mins in presence of [gamma-33P]ATP by multidrop micro reagent based assay relative to control
Sequence of Ribosomal protein S6 kinase alpha-5 (Homo sapiens) (O75582 whole entry, looked up): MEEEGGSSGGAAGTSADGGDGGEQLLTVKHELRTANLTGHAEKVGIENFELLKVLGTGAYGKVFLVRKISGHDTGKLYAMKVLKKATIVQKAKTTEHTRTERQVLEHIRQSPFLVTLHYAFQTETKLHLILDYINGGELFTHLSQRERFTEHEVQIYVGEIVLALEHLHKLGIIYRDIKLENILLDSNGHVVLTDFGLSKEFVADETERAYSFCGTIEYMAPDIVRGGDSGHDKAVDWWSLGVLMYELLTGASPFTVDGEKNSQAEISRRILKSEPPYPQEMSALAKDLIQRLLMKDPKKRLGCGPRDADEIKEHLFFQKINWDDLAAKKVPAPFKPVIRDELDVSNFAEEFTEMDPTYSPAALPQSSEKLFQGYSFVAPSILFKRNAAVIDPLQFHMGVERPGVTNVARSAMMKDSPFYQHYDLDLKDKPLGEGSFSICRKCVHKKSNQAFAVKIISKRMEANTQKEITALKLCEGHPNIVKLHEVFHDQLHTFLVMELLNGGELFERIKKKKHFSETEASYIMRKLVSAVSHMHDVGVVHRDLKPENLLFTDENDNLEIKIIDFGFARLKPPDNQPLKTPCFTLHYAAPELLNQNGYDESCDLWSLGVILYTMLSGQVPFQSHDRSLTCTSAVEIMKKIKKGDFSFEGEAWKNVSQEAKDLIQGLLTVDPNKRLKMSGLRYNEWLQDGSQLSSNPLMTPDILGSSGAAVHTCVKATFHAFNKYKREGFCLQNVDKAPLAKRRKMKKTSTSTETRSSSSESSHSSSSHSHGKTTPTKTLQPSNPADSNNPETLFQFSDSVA
Outline: (§1)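 Single-concentration screen across a panel of 85 protein kinases. Activity is expressed as a percentage of control incubations run without inhibitor.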

[2] = biological target: Dual specificity tyrosine-phosphorylation-regulated kinase 1A (Homo sapiens) (UniProt Q13627); test: Inhibition of DYRK1A (unknown origin) at 10 uM incubated for 30 mins in presence of [gamma-33P]ATP by multidrop micro reagent based assay relative to control; values are per cent of control
[3] = biological target: Serine/threonine-protein kinase N2 (Homo sapiens) (UniProt Q16513); test: Inhibition of PRK2 (unknown origin) at 10 uM incubated for 30 mins in presence of [gamma-33P]ATP by multidrop micro reagent based assay relative to control; outline: as §1
Sequence of Serine/threonine-protein kinase N2 (Homo sapiens) (Q16513 whole entry, looked up): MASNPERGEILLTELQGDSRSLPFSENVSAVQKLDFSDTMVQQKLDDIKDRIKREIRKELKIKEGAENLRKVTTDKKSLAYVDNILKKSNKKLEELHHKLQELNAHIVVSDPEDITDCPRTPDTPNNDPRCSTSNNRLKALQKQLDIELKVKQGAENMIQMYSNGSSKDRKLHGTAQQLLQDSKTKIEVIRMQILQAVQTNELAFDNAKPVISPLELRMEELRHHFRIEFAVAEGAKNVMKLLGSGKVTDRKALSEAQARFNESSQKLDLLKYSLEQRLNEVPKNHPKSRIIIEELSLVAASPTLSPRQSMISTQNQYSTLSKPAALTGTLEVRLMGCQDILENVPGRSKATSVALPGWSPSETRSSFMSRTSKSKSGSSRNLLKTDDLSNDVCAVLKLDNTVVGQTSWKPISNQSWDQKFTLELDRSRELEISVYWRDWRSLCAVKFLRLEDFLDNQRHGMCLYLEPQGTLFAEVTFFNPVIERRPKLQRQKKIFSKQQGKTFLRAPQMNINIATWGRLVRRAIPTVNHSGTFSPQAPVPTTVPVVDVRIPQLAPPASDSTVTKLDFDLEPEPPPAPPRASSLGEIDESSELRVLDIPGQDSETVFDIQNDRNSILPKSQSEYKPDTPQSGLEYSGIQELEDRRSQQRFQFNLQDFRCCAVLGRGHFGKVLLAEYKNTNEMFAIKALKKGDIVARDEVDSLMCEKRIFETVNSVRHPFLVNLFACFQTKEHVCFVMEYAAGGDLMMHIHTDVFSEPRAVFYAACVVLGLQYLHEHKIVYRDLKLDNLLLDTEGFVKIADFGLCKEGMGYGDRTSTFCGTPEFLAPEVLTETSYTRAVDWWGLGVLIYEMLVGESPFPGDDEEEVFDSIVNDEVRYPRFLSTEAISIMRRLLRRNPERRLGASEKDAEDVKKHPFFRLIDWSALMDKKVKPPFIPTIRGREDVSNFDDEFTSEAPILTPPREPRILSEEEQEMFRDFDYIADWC

[4] = biological target: Insulin receptor (Homo sapiens) (UniProt P06213); test: Inhibition of His-tagged IR (unknown origin) at 10 uM incubated for 30 mins in presence of [gamma-33P]ATP by multidrop micro reagent based assay relative to control
[5] = biological target: Ribosomal protein S6 kinase alpha-1 (Homo sapiens) (UniProt Q15418); test: Inhibition of RSK1 (unknown origin) at 10 uM incubated for 30 mins in presence of [gamma-33P]ATP by multidrop micro reagent based assay relative to control; outline: as §1
[6] = biological target: Casein kinase 2 (Homo sapiens) (UniProt P67870+P68400+P19784+Q8NEV1); test: Inhibition of CK2 (unknown origin) at 10 uM incubated for 30 mins in presence of [gamma-33P]ATP by multidrop micro reagent based assay relative to control; values are per cent of control
[7] = biological target: Mitogen-activated protein kinase 9 (Homo sapiens) (UniProt P45984); test: Inhibition of JNK2 (unknown origin) at 10 uM incubated for 30 mins in presence of [gamma-33P]ATP by multidrop micro reagent based assay relative to control; values are per cent of control
[8] = biological target: Calcium/calmodulin-dependent protein kinase kinase 2 (Homo sapiens) (UniProt Q96RR4); test: Residual activity of CaMKKbeta (unknown origin) at 10 uM incubated for 30 mins in presence of [gamma-33P]ATP by multidrop micro reagent based assay relative to control
[9] = biological target: MAP/microtubule affinity-regulating kinase 3 (Homo sapiens) (UniProt P27448); test: Inhibition of MARK3 (unknown origin) at 10 uM incubated for 30 mins in presence of [gamma-33P]ATP by multidrop micro reagent based assay relative to control; values are per cent of control
Sequence of MAP/microtubule affinity-regulating kinase 3 (Homo sapiens) (P27448 whole entry, looked up): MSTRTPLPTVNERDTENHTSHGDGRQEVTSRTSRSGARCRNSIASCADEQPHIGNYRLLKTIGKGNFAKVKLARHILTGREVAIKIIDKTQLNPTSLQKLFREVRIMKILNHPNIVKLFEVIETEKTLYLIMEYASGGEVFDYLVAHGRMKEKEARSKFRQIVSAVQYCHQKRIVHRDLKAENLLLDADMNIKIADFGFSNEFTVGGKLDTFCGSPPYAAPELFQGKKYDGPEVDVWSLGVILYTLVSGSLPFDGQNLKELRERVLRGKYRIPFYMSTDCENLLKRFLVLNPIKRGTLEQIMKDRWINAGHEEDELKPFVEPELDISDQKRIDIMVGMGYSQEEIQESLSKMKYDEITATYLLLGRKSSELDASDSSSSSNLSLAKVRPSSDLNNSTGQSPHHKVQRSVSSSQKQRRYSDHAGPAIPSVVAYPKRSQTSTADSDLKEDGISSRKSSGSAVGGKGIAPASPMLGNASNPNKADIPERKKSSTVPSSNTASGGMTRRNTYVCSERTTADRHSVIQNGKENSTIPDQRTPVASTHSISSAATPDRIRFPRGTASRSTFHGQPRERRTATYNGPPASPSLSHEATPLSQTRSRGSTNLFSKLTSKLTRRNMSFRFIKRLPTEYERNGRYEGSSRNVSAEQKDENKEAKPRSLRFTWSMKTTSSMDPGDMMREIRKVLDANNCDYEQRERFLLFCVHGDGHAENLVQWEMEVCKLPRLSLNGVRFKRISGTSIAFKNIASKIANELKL

[10] = biological target: Tyrosine-protein kinase BTK (Homo sapiens) (UniProt Q06187); test: Inhibition of BTK (unknown origin) at 10 uM incubated for 30 mins in presence of [gamma-33P]ATP by multidrop micro reagent based assay relative to control; values are per cent of control
[11] = biological target: T1, Ephrin type-B receptor 3 (Homo sapiens) (UniProt P54753); test: Inhibition of EPH-B3 (unknown origin) at 10 uM incubated for 30 mins in presence of [gamma-33P]ATP by multidrop micro reagent based assay relative to control; values are per cent of control
T1 sequence (whole entry): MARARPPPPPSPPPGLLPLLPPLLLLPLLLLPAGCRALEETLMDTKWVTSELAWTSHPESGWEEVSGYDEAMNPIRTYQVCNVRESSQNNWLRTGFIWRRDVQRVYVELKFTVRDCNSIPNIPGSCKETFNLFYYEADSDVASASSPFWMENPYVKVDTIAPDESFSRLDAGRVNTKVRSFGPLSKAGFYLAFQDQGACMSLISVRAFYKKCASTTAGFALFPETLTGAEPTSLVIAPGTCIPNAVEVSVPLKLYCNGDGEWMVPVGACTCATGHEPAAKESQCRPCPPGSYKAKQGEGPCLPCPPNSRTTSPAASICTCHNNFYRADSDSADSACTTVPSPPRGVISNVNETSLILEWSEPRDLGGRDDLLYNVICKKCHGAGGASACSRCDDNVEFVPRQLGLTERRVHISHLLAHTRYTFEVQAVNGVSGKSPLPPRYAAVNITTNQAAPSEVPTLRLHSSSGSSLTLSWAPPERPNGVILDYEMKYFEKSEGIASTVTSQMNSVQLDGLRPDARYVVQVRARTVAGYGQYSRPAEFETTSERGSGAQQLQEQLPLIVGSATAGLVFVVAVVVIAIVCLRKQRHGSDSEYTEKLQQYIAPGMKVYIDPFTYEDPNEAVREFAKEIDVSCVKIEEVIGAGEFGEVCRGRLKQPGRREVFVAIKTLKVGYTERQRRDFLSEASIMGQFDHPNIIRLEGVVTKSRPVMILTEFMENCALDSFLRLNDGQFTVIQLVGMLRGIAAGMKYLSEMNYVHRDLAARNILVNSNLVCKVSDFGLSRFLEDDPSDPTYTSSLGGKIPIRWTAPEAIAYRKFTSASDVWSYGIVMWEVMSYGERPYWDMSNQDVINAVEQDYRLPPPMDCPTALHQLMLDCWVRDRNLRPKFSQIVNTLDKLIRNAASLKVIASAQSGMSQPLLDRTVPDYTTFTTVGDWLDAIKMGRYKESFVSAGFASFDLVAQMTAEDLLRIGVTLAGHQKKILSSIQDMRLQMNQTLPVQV

[12] = biological target: Dual specificity tyrosine-phosphorylation-regulated kinase 1A (Homo sapiens) (UniProt Q13627); test: Inhibition of DYRK1A (unknown origin) at 1 uM incubated for 30 mins in presence of [gamma-33P]ATP by multidrop micro reagent based assay relative to control; values are per cent of control
[13] = biological target: Rho-associated protein kinase 2 (Homo sapiens, UniProt O75116); test: Inhibition of His6-tagged ROCK2 (2 to 543 residues) (unknown origin) using peptide as substrate incubated for 15 mins in presence of ATP by immunoblotting analysis
Sequence of Rho-associated protein kinase 2 (O75116 whole entry, the tested form may be a part): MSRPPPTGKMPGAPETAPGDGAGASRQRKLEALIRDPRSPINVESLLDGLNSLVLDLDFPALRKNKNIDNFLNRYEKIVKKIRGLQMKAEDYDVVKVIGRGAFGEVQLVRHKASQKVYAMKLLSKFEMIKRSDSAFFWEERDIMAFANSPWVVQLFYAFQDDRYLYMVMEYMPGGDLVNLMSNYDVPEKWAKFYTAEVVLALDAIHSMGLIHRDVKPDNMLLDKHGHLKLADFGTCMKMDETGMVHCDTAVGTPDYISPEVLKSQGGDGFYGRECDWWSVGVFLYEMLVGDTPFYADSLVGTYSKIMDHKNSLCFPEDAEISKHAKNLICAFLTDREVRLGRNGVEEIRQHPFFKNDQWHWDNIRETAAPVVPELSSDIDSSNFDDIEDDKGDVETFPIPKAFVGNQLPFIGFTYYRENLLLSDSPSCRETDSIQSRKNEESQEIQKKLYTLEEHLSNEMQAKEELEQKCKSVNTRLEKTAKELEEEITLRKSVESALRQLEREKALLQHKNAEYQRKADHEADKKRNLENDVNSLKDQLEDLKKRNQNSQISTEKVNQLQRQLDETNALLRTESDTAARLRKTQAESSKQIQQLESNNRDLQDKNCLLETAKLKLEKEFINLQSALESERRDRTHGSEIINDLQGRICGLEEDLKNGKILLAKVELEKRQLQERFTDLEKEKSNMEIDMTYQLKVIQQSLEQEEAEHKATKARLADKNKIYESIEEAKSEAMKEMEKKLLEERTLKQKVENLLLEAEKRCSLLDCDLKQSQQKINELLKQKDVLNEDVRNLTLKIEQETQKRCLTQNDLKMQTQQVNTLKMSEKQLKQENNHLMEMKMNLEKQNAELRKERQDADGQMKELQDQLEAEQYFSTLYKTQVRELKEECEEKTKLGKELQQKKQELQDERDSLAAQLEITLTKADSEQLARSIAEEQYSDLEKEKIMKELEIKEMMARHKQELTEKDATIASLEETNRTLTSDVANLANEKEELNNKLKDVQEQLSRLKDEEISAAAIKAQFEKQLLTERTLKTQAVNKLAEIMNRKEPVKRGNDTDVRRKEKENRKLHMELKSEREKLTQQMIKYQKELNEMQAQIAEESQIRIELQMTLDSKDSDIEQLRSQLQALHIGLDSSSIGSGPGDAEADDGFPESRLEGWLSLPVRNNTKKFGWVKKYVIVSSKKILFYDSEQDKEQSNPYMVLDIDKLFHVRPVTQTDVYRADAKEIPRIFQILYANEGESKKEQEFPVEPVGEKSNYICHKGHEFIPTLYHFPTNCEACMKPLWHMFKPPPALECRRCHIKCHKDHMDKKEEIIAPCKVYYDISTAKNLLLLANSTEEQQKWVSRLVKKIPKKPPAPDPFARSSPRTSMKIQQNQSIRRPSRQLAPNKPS

[14] = biological target: Homeodomain-interacting protein kinase 2 (Homo sapiens) (UniProt Q9H2X6); test: Inhibition of HIPK2 (unknown origin) at 1 uM incubated for 30 mins in presence of [gamma-33P]ATP by multidrop micro reagent based assay relative to control; values are per cent of control
Sequence of Homeodomain-interacting protein kinase 2 (Homo sapiens) (Q9H2X6 whole entry, looked up): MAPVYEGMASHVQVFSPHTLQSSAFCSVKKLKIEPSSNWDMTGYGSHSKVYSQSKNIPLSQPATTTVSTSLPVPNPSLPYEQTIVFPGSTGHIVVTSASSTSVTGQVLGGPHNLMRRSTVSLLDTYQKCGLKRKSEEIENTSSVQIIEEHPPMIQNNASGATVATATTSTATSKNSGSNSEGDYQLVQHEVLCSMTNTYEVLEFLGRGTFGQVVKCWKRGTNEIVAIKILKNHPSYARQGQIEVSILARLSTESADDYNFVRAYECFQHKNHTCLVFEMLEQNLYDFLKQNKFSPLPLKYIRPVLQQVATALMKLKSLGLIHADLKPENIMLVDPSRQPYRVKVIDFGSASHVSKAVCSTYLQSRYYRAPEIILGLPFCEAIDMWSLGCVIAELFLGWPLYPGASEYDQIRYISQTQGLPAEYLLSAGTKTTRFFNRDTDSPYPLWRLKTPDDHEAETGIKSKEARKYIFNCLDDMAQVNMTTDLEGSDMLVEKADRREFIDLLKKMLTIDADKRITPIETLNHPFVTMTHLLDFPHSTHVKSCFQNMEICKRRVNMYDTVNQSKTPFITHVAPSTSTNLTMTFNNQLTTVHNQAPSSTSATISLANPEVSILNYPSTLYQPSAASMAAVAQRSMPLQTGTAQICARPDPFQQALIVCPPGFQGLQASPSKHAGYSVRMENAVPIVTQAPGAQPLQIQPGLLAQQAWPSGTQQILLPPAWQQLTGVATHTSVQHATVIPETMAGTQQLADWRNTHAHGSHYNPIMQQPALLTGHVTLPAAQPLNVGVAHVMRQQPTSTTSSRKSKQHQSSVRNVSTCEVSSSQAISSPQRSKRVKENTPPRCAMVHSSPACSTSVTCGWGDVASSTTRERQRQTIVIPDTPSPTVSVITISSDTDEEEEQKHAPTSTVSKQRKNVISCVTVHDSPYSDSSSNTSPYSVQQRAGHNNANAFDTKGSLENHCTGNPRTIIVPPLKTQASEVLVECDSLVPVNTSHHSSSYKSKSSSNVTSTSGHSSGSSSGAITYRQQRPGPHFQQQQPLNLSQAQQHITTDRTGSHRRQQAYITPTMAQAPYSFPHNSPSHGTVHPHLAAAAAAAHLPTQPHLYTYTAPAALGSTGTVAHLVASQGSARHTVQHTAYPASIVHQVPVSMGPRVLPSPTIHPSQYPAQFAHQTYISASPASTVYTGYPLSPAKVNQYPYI

[15] = biological target: Leucine-rich repeat serine/threonine-protein kinase 2 (Mus musculus) (UniProt Q5S006); test: Inhibition of LRRK2 in mouse Swiss-3T3 cells at 0.3 uM using Nictide as substrate by immunoblot analysis; assay type: cell-based
[16] = biological target: Myosin light chain kinase, smooth muscle (Homo sapiens) (UniProt Q15746); test: Inhibition of SmMLCK (unknown origin) at 0.1 uM incubated for 30 mins in presence of [gamma-33P]ATP by multidrop micro reagent based assay relative to control; outline: as §1

With `C[C@@H](N)[C@H]1CC[C@H](C(=O)Nc2ccncc2)CC1` the inhibition [1] was 41%, the residual activity [2] was 96% and the inhibition [3] was 7%. It also gave an inhibition [4] of 113%, an inhibition [5] of 26% and a residual activity [6] of 85%. For the same molecule, the residual activity [7] was 96%, the residual activity [8] was 102% and the residual activity [9] was 105%.
Molecule `O=S(=O)(c1cccc2cnccc12)N1CCCNCC1` [FASUDIL] has a residual activity [10] of 112% and a residual activity [11] of 65%.
For `CC1=C(C(=O)Nc2cc3cn[nH]c3cc2F)C(c2ccc(C(F)(F)F)cc2)CC(=O)N1` (stereo unspecified), the residual activity [12] was 98%, the IC50 [13] was 63 nM and the residual activity [14] was 104%.
With `CCN(CC)CCNC(=O)c1c(C)[nH]c(/C=C2\C(=O)Nc3ccc(F)cc32)c1C` the inhibition [15] was “Active” and the inhibition [16] was 49%.
